Experimental data of several laboratories.
Each line is one published result; the experiments were not run side by side.
KCNH2: Voltage-gated inwardly rectifying potassium channel KCNH2 (KCNH2, Homo sapiens, UniProt Q12809)
gag-pol protease: Gag-Pol polyprotein, protease (gag-pol, Human immunodeficiency virus type 1 group M subtype B, UniProt P04585)
CES1: Liver carboxylesterase 1 (CES1, Homo sapiens, UniProt P23141)
F2: Prothrombin (F2, Homo sapiens, UniProt P00734)

CC(C)=CCC[C@](C)(O)[C@H]1CC[C@]2(C)[C@@H]1[C@H](O)C[C@@H]1[C@@]3(C)CC[C@H](O)C(C)(C)[C@@H]3[C@@H](O[C@@H]3O[C@H](CO)[C@@H](O)[C@H](O)[C@H]3O)C[C@]12C
Kd (Aldo-keto reductase family 1 member B10 (AKR1B10, Homo sapiens, UniProt O60218); binding, BLI): 3.19 µM

O=c1c2cc(Cl)ccc2[nH]c(=S)n1Cc1ccc(-c2nnn[nH]2)nc1
IC50 (KCNH2; ion current, inhibitor, patch clamp; pH 7.4): > 10 µM

COc1ccc(S(=O)(=O)N(CC(C)C)C[C@@H](O)[C@H](Cc2ccccc2)NC(=O)O[C@H]2CCC[C@]23CCO[C@H](c2ccccc2OC)C3)cc1
Ki (gag-pol protease; enzyme activity, inhibitor): 0.00022 µM

C=CCc1ccc(O)c(-c2cc(CC=C)ccc2O)c1
Ki (CES1; enzyme activity, inhibitor): 0.094 µM

CN1CCC(CNc2ccc3ncc(-c4cccc(OC(F)(F)F)c4)n3n2)CC1
IC50 (3',5'-cyclic-AMP phosphodiesterase 4D (PDE4D, Homo sapiens, UniProt Q08499); enzyme activity, inhibitor): 5.04 µM

COc1cc2c(cc1OC)CN(CCc1ccc(NC(=O)c3cccc4c(=O)c5cccc(OC)c5[nH]c34)cc1)CC2
Ki (5-hydroxytryptamine receptor 1B (HTR1B, Homo sapiens, UniProt P28222); cell-free assay): > 10 µM

COc1ccc(S(=O)(=O)N(CC(C)C)C[C@@H](O)[C@H](Cc2ccccc2)NC(=O)O[C@@H]2CCC[C@@]23CCO[C@@H](c2cccc(OC)c2)C3)cc1
Ki (gag-pol protease; enzyme activity, inhibitor): 1.14 µM

COc1c2c(cc3c1-c1c(cc4c(c1OC)OCO4)C[C@H](C)[C@H](C)C3)OCO2
Ki (CES1; enzyme activity, inhibitor): 0.0898 µM

CCOC(=O)N[C@@H](CCCNC(=N)N)C(=O)N[C@@H](CCC(N)=O)C(=O)N[C@@H](Cc1ccccc1)C(=O)N[C@@H](CCCNC(=N)N)C(=O)c1nc2ccccc2s1
Ki (F2; cell-free assay): > 10 µM

COc1ccc(S(=O)(=O)N(CC(C)C)C[C@@H](O)[C@H](Cc2ccccc2)NC(=O)O[C@@H]2CCC[C@@]23CCO[C@@H](c2ccccc2)C3)cc1
Ki (gag-pol protease; enzyme activity, inhibitor): 0.051 µM

NCCc1c[nH]c2ccc(O)cc12
Kd (tlpQ (Pseudomonas aeruginosa, UniProt Q9I0I4); binding, ITC): > 1000 µM

CCOC(=O)c1ccc(OC(=O)CCCCCN=C(N)N)cc1
IC50 (F2; enzyme activity, inhibitor): 0.588 µM

COc1ccc(S(=O)(=O)N(CC(C)C)C[C@@H](O)[C@H](Cc2ccccc2)NC(=O)O[C@@H]2CCC[C@@]23CCO[C@@H](c2cc(OC)cc(OC)c2)C3)cc1
Ki (gag-pol protease; enzyme activity, inhibitor): 0.0355 µM

O=c1c2cc(Cl)c(CO)cc2[nH]c(=S)n1Cc1cccnc1
IC50 (KCNH2; ion current, inhibitor, patch clamp; pH 7.4): > 10 µM

COCCC(=O)N[C@@H](CCC(N)=O)C(=O)N[C@@H](Cc1ccccc1)C(=O)N[C@@H](CCCNC(=N)N)C(=O)c1nc2ccccc2s1
Ki (F2; cell-free assay): > 10 µM
